The nature of data set [1]: Stability in mouse plasma by LC-MS/MS analysis. It is filed as ADME, cell-free.
For data set [2], the species on record is Rattus norvegicus. Nature of the data set: Inhibition of glucose-stimulated insulin secretion in dispersed rat pancreatic islets at 10 uM incubated for 2 hrs by ELISA. The class given is functional. The method in brief: (§1)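 Dispersed islets from male Sprague Dawley rats (collagenase digestion, Histopaque purification, Accutase dispersal, cultured up to 4 days). Pre-incubated 1 h in Krebs-Ringer with 5.6 mM glucose, then 2 h at 37 °C with 15 mM glucose, ±10 nM GLP1(9-36)NH2, ±compound 10 µM, DMSO vehicle; insulin by HTRF ELISA as % of total, n-fold vs control; N≥9.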
On the technique in general: In an ELISA, binding on a coated surface is turned into a signal by an enzyme label.

Data set [3] can be described thus: Apparent permeability from apical and basolateral in human Caco2/TC7 cells at apical pH 6.5 with 0.5% BSA and basolateral pH 7.4 with 5% BSA at 20 uM incubated for 2 hrs by LC-MS/MS analysis. The conditions noted are these: caco2/tc7, pH 6.5 apical, pH 7.4 basolateral. On the technique in general: Caco-2 monolayers are a common model of the intestinal barrier.
A short description of data set [4]: Chemical stability in pH 1.1 buffer. It is filed as physicochemical.
Data set [5] in a line: Clearance in Wistar rat at 3 mg/kg, iv administered as single dose measured up to 24 hrs ESI-LC/MS-MS analysis. The conditions noted are these: in vivo.
The nature of data set [6]: Clearance in Wistar rat at 3 mg/kg, iv administered as single dose treated 2 hrs after dosing with 40 mg/kg, po OATP/MRP2 inhibitor rifampicin and measured up to 24 hrs ESI-LC/MS-MS analysis. The conditions noted are these: in vivo. The class given is ADME, organism-based. The method in brief:
(§2)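 Male Wistar rats (n=3 per route) pretreated orally with rifampicin 40 mg/kg (0.6% methylcellulose, 0.5% Tween 80 in water) 2 h before compound, given 3 mg/kg i.v. in Glycoferol/Cremophor-water solution or 10 mg/kg p.o. wet-milled suspension. Plasma sampled up to 24 h; ESI-LC/MS-MS after acetonitrile precipitation (LOQ 1 ng/mL); noncompartmental analysis.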

Data set [7] can be described thus: Volume of distribution at steady state in C57Bl6 mouse at 3 mg/kg, iv administered as single dose measured up to 24 hrs ESI-LC/MS-MS analysis. The conditions noted are these: in vivo, read-out: Vdss. The class given is ADME, organism-based. The method in brief: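 Single dose of 3 mg/kg i.v. in water/Glycoferol/Cremophor solution to female C57Bl6 mice (n=24) or male Wistar rats (n=3). In rats, rifampicin 40 mg/kg p.o. was given 2 h before dosing where indicated. Plasma sampled at 0.083–24 h. ESI-LC/MS-MS after acetonitrile precipitation. Non-compartmental analysis.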

Data set [8] is described as follows: AUClast in Wistar rat at 10 mg/kg, po administered as single dose treated 2 hrs after dosing with 40 mg/kg, po OATP/MRP2 inhibitor rifampicin and measured up to 24 hrs ESI-LC/MS-MS analysis. The conditions noted are these: in vivo. It is filed as ADME, organism-based. More on the design: dose 10 mg/kg, time < 24 hr, route oral. The gist of the method:
as §2

In data set [9] the test system is Pancreatic islet. The data set is described as follows: Inhibition of glucose-stimulated insulin secretion in dispersed GLP-1(-/-) mouse pancreatic islets at 10 uM incubated for 2 hrs by ELISA. The class given is functional, cell-based.
Data set [10] is filed under the species Rattus norvegicus. Nature of the data set: Inhibition of GLP1(9-36)NH2-mediated glucose-stimulated insulin secretion in dispersed rat pancreatic islets at 10 uM incubated for 2 hrs by ELISA. It is filed as functional. The method in brief:
as §1

Active and inactive are the calls of the source. The calls are words filed in the database; no cut-off is given here.

As a reminder, the AUC(0-t) is exposure summed from dosing to a finite time, without extrapolation to infinity. Low values mean less exposure, high ones more exposure.

With `CC(C)(C)OC(=O)n1c2c(c3ccccc31)C[C@H]1C(=O)N3C[C@@H](CC(=O)O)C[C@H]3[C@@H]2N1C(=O)CC1CCC(F)(F)CC1`, the Stability in data set [1] and in data set [4] was 98% in each case. Besides, the inhibition entry in data set [2] is “inactive”. For the same compound, the Papp in [3] was 32 ×10⁻⁷ cm/s. In addition, in [5], the CL was 118 mL/min/kg. This compound showed a clearance in data set [6] of 19.2 mL/min/kg. Also, in [7], the Vd came out at 0.934 L/kg. Further, in data set [8], the AUC(0-t) at 24 h stood at 7340 ng·h/mL.
As for `CC(O)CCN1C[C@H]2c3c(c4ccccc4n3C(=O)OC(C)(C)C)C[C@@H](C1=O)N2C(=O)CC1CCC(F)(F)CC1` (stereo not given in full), the inhibition result in data set [9] and in data set [10] was “Active” in each case.

For the origin of these results see ChEMBL document CHEMBL4354813, “Design, Synthesis, and Pharmacological Evaluation of Potent Positive Allosteric Modulators of the Glucagon-like Peptide-1 Receptor (GLP-1R)” (J Med Chem, 2020).
